Test results from ChEMBL document CHEMBL3046169, “Synthesis and bioactivity study of 2-acylamino-substituted N'-benzylbenzohydrazide derivatives” (2012).
Values after ≈ are worked out from the molar mass of the structure shown. Active and inactive are the calls of the source. The calls are words filed in the database; no cut-off is given here.

Key:
Aphis gossypii [1] = experiment: Pesticidal activity against Aphis gossypii (cotton aphid) third-instar nymphae grown on tender Hibiscus syriacus leaves assessed as pest mortality at 2 mg/L measured 24 hr post compound exposure; assay type: functional; conditions: in Hibiscus syriacus
Procedure, shortened: (§1)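 Leaf-dip bioassay: over 30 healthy apterous third-instar nymphs on tender Hibiscus syriacus leaves dipped 5 s in compound diluted in distilled water with 0.05% Triton X-100, excess fluid removed. Held in illumination box at 25 ± 1 °C; mortality scored after 24 h. Tests in triplicate.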

Aphis gossypii [2] = experiment: Pesticidal activity against Aphis gossypii (cotton aphid) third-instar nymphae grown on tender Hibiscus syriacus leaves assessed as pest mortality at 200 mg/L measured 24 hr post compound exposure; assay type: functional; conditions: in Hibiscus syriacus; procedure, shortened: as §1
Tetranychus cinnabarinus [3] = experiment: Pesticidal activity against Tetranychus cinnabarinus (carmine spider mite) third- instar larvae grown on Phaseolus vulgaris leaves assessed as pest mortality measured 48 hr post compound exposure; assay type: functional
Procedure, shortened: (§2)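 More than 20 third-instar mite larvae on Phaseolus vulgaris leaves dipped 5 s in compound solutions (water with 0.05% Triton X-100), excess liquor removed. Larvae held at 25 ± 1 °C in illumination box; mortality read at 48 h. Primary screen at 600 mg L⁻¹, follow-up at 400, 200, 100, 50 and 25 mg L⁻¹ with LC50 calculated. Triplicate tests.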

Tetranychus cinnabarinus [4] = experiment: Pesticidal activity against Tetranychus cinnabarinus (carmine spider mite) third- instar larvae grown on Phaseolus vulgaris leaves assessed as pest mortality at 25 mg/L measured 48 hr post compound exposure; assay type: functional; procedure, shortened: as §2
Tetranychus cinnabarinus [5] = experiment: Pesticidal activity against Tetranychus cinnabarinus (carmine spider mite) third- instar larvae grown on Phaseolus vulgaris leaves assessed as pest mortality at 100 mg/L measured 48 hr post compound exposure; assay type: functional; procedure, shortened: as §2
Tetranychus cinnabarinus [6] = experiment: Pesticidal activity against Tetranychus cinnabarinus (carmine spider mite) third- instar larvae grown on Phaseolus vulgaris leaves assessed as pest mortality at 400 mg/L measured 48 hr post compound exposure; assay type: functional; procedure, shortened: as §2
Plutella xylostella [7] = experiment: Pesticidal activity against Plutella xylostella (diamondback moth) second-instar larvae grown on cruciferous vegetables leaves leaves as pest mortality at 0.2 mg/L measured 48 hr post compound exposure; assay type: functional
Procedure, shortened: (§3)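 Over 20 second-instar larvae on cruciferous vegetable leaves dipped 5 s in compound diluted in distilled water containing 0.05% Triton X-100, excess liquid removed. Kept in illumination box at 25 ± 1 °C; mortality recorded 48 h after treatment. Each test in triplicate.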

Tetranychus cinnabarinus [8] = experiment: Pesticidal activity against Tetranychus cinnabarinus (carmine spider mite) third- instar larvae grown on Phaseolus vulgaris leaves assessed as pest mortality at 50 mg/L measured 48 hr post compound exposure; assay type: functional; procedure, shortened: as §2
Tetranychus cinnabarinus [9] = experiment: Pesticidal activity against Tetranychus cinnabarinus (carmine spider mite) third- instar larvae grown on Phaseolus vulgaris leaves assessed as pest mortality at 200 mg/L measured 48 hr post compound exposure; assay type: functional; procedure, shortened: as §2
Tetranychus cinnabarinus [10] = experiment: Pesticidal activity against Tetranychus cinnabarinus (carmine spider mite) third- instar larvae grown on Phaseolus vulgaris leaves assessed as conversion of corpus colour to black at 25 to 400 mg/L measured 48 hr post compound exposure; assay type: functional, organism-based
Procedure, shortened: (§4)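 Mite larvae (>20 third-instar on Phaseolus vulgaris leaves) leaf-dipped 5 s in compound at 400, 200, 100, 50 or 25 mg L⁻¹ in water with 0.05% Triton X-100, kept at 25 ± 1 °C. Movement of larvae observed at 1 h; corpse colour change to black observed at 48 h after treatment.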

Tetranychus cinnabarinus [11] = experiment: Pesticidal activity against Tetranychus cinnabarinus (carmine spider mite) third- instar larvae grown on Phaseolus vulgaris leaves assessed as reduction in larval movement at 25 to 400 mg/L measured 1 hr post compound exposure; assay type: functional, organism-based; procedure, shortened: as §4
Plutella xylostella [12] = experiment: Pesticidal activity against Plutella xylostella (diamondback moth) second-instar larvae grown on cruciferous vegetables leaves leaves as pest mortality at 600 mg/L measured 48 hr post compound exposure; assay type: functional; procedure, shortened: as §3
Tetranychus cinnabarinus [13] = experiment: Pesticidal activity against Tetranychus cinnabarinus (carmine spider mite) third- instar larvae grown on Phaseolus vulgaris leaves assessed as pest mortality at 600 mg/L measured 48 hr post compound exposure; assay type: functional; procedure, shortened: as §2
Aphis gossypii [14] = experiment: Pesticidal activity against Aphis gossypii (cotton aphid) third-instar nymphae grown on tender Hibiscus syriacus leaves assessed as pest mortality at 600 mg/L measured 24 hr post compound exposure; assay type: functional; conditions: in Hibiscus syriacus; procedure, shortened: as §1

Row | SMILES | mortality at 2 µg/mL (Aphis gossypii [1]) [%] | mortality at 200 µg/mL (Aphis gossypii [2]) [%] | LC50 (Tetranychus cinnabarinus [3]) [µg/mL] | mortality at 25 µg/mL (Tetranychus cinnabarinus [4]) [%] | mortality at 100 µg/mL (Tetranychus cinnabarinus [5]) [%] | mortality at 400 µg/mL (Tetranychus cinnabarinus [6]) [%] | mortality at 0.2 µg/mL (Plutella xylostella [7]) [%] | mortality at 50 µg/mL (Tetranychus cinnabarinus [8]) [%] | mortality at 200 µg/mL (Tetranychus cinnabarinus [9]) [%] | Activity (Tetranychus cinnabarinus [10]) | Activity (Tetranychus cinnabarinus [11]) | mortality at 600 µg/mL (Plutella xylostella [12]) [%] | mortality at 600 µg/mL (Tetranychus cinnabarinus [13]) [%] | mortality at 600 µg/mL (Aphis gossypii [14]) [%]
1 | O=[N+]([O-])/N=C1\NCCN1Cc1ccc(Cl)nc1 [IMIDACLOPRID] | 100 | – | – | – | – | – | – | – | – | – | – | – | – | –
2 | CNC(=O)c1cc(Cl)cc(C)c1NC(=O)c1cc(Br)nn1-c1ncccc1Cl [CHLORANTRANILIPROLE] | – | 91.3 | 633 (≈ 1310 µM) | 7.4 | 17.2 | 40.7 | 100 | 13.2 | 29.9 | – | – | – | – | –
3 | Cc1cc(Br)cc(C(=O)NNCc2cccc(C(F)(F)F)c2)c1NC(=O)CC(C)(C)C | – | – | 89.8 (≈ 179 µM) | 26 | 43.3 | 93.3 | – | 38.4 | 64.4 | Active | Active | 40 | 100 | 18.7
